The list is not random: actives were taken first. Their share in the collection is about 2.7%.
MC4R barr agon – agonists of human melanocortin 4 receptor (MC4R) beta-arrestin; U2OS MC4R beta-arrestin complementation, luminescence; percent of melanotan II response, DMSO zero; 360,000 tested, 0.98% active; activation, % at 8.9 µM;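 active = activation above a per-plate cutoff, the mean activation of sample wells on that plate plus 3 SD, cut at about 8% in these data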
Target sequence (P32245 whole entry, looked up): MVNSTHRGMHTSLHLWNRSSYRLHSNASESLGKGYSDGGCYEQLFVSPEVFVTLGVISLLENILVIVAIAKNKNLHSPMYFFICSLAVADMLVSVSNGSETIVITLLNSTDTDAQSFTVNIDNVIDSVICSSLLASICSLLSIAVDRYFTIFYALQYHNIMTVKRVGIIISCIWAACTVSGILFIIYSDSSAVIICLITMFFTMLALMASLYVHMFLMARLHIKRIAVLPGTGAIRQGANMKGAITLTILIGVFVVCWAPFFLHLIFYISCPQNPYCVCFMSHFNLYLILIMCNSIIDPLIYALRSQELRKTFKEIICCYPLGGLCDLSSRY
MC4R antag cAMP – antagonists of human melanocortin 4 receptor (MC4R); P32245; MC4R-expressing cells, MTII-stimulated cAMP, LANCE TR-FRET; inhibition, % at 6.5 µM; 360,000 tested, 0.48% active; AID 540295;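 active = inhibition above its plate's cutoff, the mean of tested wells on that plate plus 3 SD, cut at about 29% in these data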;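 note: 0% = Melanotan II alone and 100% = Melanotan II plus saturating MCL0020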
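Test system: U2OS cells stably expressing human melanocortin 4 receptor (MC4R); also added: Melanotan II challenge; compound: 6.5 µM single dose; timing: 30-min compound preincubation, 1-h Melanotan II challenge, 1-h detection, room temperature; signal: Eu-cAMP/anti-cAMP TR-FRET, emission 671 nm; repeats: one well per compound, no replicates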
NR2E3 ag-1 – agonists of human NR2E3 nuclear receptor | Q9Y5X4 | CHO-S Gal4-NCOR/VP16-NR2E3 two-hybrid, luciferase | inhibition of corepressor binding, % at 3.98 µM | 360,000 tested, 0.35% active;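 active = inhibition above the mean of all tested compounds plus 3 SD, cut at about 70% in these data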;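 note: 0% = DMSO with NR2E3 transfected cells and 100% = cells lacking NR2E3 construct; higher means lower luciferase signal from less NR2E3 corepressor binding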
Rev-erbA mod – modulators of human Rev-erb alpha DNA binding; Rev-erbα–FITC-DNA binding, fluorescence polarization, 90 min; 370,000 tested, 0.79% active; activity, % at 10 µM; P20393;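 active = activity above about 14%, limit read from the data; passing the limit was not always enough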;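 note: 0% = DMSO wells with 35 nM protein and 100% = DMSO wells with 750 nM protein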
NR2E3 ag-2 – activates human photoreceptor nuclear receptor NR2E3. GST-NR2E3/biotin-RetCOR TR-FRET, 1536-well. inhibition of corepressor binding, % at 4.78 µM. 320,000 tested, 0.12% active;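 active = percent inhibition above the cutoff of mean plus 3 SD of all tested compounds, set per screening campaign, cut at about 20% in these data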;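 note: 0% = DMSO wells and 100% = biotin wells as full block of FRET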
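Material: NR2E3–RetCOR corepressor complex / Amount: 1.35 nM GST-NR2E3 / Medium: Tris pH 7.5 / Compound: single nominal compound dose of 4.8 µM / Incubation: 5 h at 4 °C / Technique: TR-FRET, Eu(K)-anti-GST donor, streptavidin-D2 acceptor, ex 340, em 617/671 nm / Read-out basis: percent loss of FRET ratio relative to control wells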
PG9 Ab binder – binds the HIV-1 gp120 antibody PG9 | TR-FRET gp120-PG9 antibody binding | inhibition, % at 6.7 µM | 360,000 tested, 0.43% active | AID 624416; in the data active = inhibition above about 8.5%
* marks the source's active call; other numbers are inactive results; · = not tested or not shown.

SMILES	MC4R barr agon	MC4R antag cAMP	NR2E3 ag-1	Rev-erbA mod	NR2E3 ag-2	PG9 Ab binder
CCNC(=O)NC(=O)COC(=O)c1cccc(NS(=O)(=O)/C=C/c2ccccc2)c1	0	15	-21	1	0	-2
CCOC(=O)c1c(C)[nH]c(C(=O)COC(=O)c2oc3ccccc3c2C)c1C	8.3*	-3	-3	5	-1	-1
CN1C(=O)c2cccc3c(Cl)ccc(c23)C1=O	3	-3	14	5	0	-1
Cc1ccccc1C(c1ncccc1C)N(C)C(=O)C1CCN(CCOc2ccc(Cl)cc2Cl)CC1 (centres undefined)	9.2*	-11	-14	4	·	-1
CN(C)CCNC(=O)c1cc2c(s1)-c1ccc(Cl)cc1SC2	11*	-1	-16	-3	·	-1
OCCN1CCN(C2CCC(c3ccc(F)cc3)c3ccc(F)cc32)CC1 (centres undefined)	9.0*	6	37	-4	8	0
CC(C)(C)NC(=O)NC(=O)COC(=O)c1ccc(OC(F)(F)F)cc1	8.4*	1	-8	2	2	-2
CCOC(=O)Nc1nn(-c2ccc(C)cc2)c(=O)c(C#N)c1C	0	8	-11	5	-1	1
Cc1ccc(Cn2c(C)nc3ccc([N+](=O)[O-])cc3c2=O)cc1	-2	2	-16	-3	0	-1
Cc1ccc(C(=O)CC(Nc2ccc(F)cc2)c2ccccc2)cc1 (centres undefined)	8.9*	2	-7	-1	-3	-1
O=C(NCCc1ccc(Cl)cc1)c1cc(S(=O)(=O)N2CCCCC2)c[nH]1	-1	8	-31	·	-2	·
CC(=O)Nc1ccccc1NC(=O)c1cc(C)ccc1C	-3	7	-22	-4	2	-2
CCCCOP(=O)(c1ccc(N(C)C)cc1)C(O)c1ccc(OC)c(OC)c1 (centres undefined)	2	13	0	1	0	-2
CCOC(=O)c1c(C)[nH]c(C(=O)CSc2ccccc2)c1C	8.4*	-5	-127	2	0	3
CCCCN(C)CC(O)Cn1cc(/C=C/C(=O)c2ccc(C)cc2)c2ccccc21 (centres undefined)	13*	-2	5	8	-1	-1
Cc1ccc(NN=C2c3ccccc3-c3ccccc32)cc1	8.4*	14	-32	0	-3	0
CC1=CC2C(C(O)CC3(C)C2CC(C)C32OCOC23COCO3)C2(C)C/C(=C\O)C(=O)C=C12 (centres undefined)	29*	26	2	-3	·	-2
COc1cc(C(=O)OCC(=O)NCCC2=CCCCC2)cc(OC)c1OC	-4	-3	15	0	·	1
O=C(CSC1=NCCS1)Nc1ccc(F)cc1	0	-5	-20	1	3	-2
COc1cc(NC(=O)c2ccccc2F)ccc1NC(=O)c1cc2ccccc2o1	8.8*	1	-12	-4	·	1
c1ccc(SCc2nc(-c3ccncc3)n[nH]2)nc1	2	2	-4	0	-1	-2
Cc1ccc(OCC(=O)NN=C2c3ccccc3-c3ccccc32)cc1	8.6*	-4	16	0	-1	-2
CC(C)NC(=O)N(C)C[C@H]1Oc2c(NC(=O)Cc3ccccc3)cccc2C(=O)N([C@H](C)CO)C[C@@H]1C	0	1	-5	1	·	-1
Cc1cccc(N(Cc2cc3cc(C)ccc3[nH]c2=O)C(=O)c2cccs2)c1	3	-7	-39	15	3	1
Cc1ccccc1NC(=O)c1cc[n+]([O-])cc1	0	-1	-12	-4	2	0
SMILES	MC4R barr agon	MC4R antag cAMP	NR2E3 ag-1	Rev-erbA mod	NR2E3 ag-2	PG9 Ab binder
O=C(COC(=O)c1ccc([N+](=O)[O-])cc1Cl)NCc1ccco1	1	10	-21	6	3	-1
Cc1ccc(OCC(=O)N2CCc3ccccc3C2)cc1	-1	9	-24	0	5	1
Cc1nc2c(-c3ccccc3)c(C)[nH]n2c(=O)c1Cc1ccccc1	-1	10	25	1	2	-3
COc1cc(NC(=O)COC(=O)CNS(=O)(=O)c2ccc(F)c(F)c2F)cc(OC)c1	1	12	12	-4	2	-2
COCCNC(=S)NC(=O)CC12CC3CC(CC(C3)C1)C2	8.3*	-10	-6	1	3	1
COc1nc(Cl)cn(-c2ccc(Cl)cc2)c1=O	-1	-6	-20	-2	0	2
COc1ccc(CC2(CO)CCN(Cc3ccncc3)CC2)cc1	1	2	-7	2	0	0
COc1ccc(C(=O)N2CCN(Cc3ccccc3C(F)(F)F)CC2)cc1	-1	2	1	-1	0	0
Cc1cccc(NC(=O)c2cnc3scc(C)n3c2=O)c1	-1	-2	-63	12	7	0
CCOc1ccc(-c2nnn(CC(=O)NCc3ccc4c(c3)OCO4)n2)cc1	9.3*	-2	1	4	4	1
O=C(CNc1ccccc1OC(F)F)N1CCc2ccccc21	8.3*	-1	-107	1	2	-3
O=C1CSC(=NC(=O)c2ccccc2)N1	0	16	22	-7	2	-2
O=C(c1cc2sccc2n1Cc1ccccc1)N1CCN(c2nc3ccccc3s2)CC1	-2	7	80*	3	3	-1
O=C(NCc1ccncc1)c1c(F)c(F)c(F)c(F)c1F	1	2	9	0	3	0
O=C(CN1CCC(C(O)(c2ccccc2)c2ccccc2)CC1)Nc1cc(Cl)ccc1Cl	8	32*	8	-4	4	0
COc1cccc(NC(=O)CSc2nc(C3CC3)nc3ccccc23)c1	4	10	32	-7	-3	0
COc1cccc(OC)c1C(=O)NC(=S)Nc1ccc2oc(-c3ccncc3)nc2c1	-1	23	-10	6	-4	-1
CC(CCC(=O)O)C1CCC2C3CCC4CC(O)CCC4(C)C3CC(O)C12C (centres undefined)	1	15	7	-4	·	-3
COc1ccc(-c2[nH]c(-c3ccc4c(c3)OCO4)nc2-c2ccccc2)cc1	0	-2	2	-4	0	-1

Bioassay records deposited in PubChem BioAssay by several laboratories.
